Consider four compounds from ChEMBL document CHEMBL2057101, “Fluorocyclines. 2. Optimization of the C-9 side-chain for antibacterial activity and oral efficacy” (J Med Chem, 2012).

For data set [1], the system named is Staphylococcus aureus. In words: Antibacterial activity against tetracycline-susceptible Staphylococcus aureus ATCC 13709 Smith isolate SA100. It is filed as functional. The gist of the method: (§1)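 Broth microdilution MIC following CLSI methods in cation-adjusted Mueller Hinton broth, prepared fresh and held at 4 °C before testing. Defibrinated horse blood added to the medium where appropriate. Runs accepted when quality control ranges for comparator antibiotics and ATCC QC strains were met.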

Data set [2] deals with Staphylococcus aureus. Description: Antibacterial activity against tetracycline-resistant Staphylococcus aureus isolate SA161 expressing TetM gene. It is filed as functional. The gist of the method: as §1
Data set [3] relates to Staphylococcus aureus. Description: Antibacterial activity against tetracycline-resistant Staphylococcus aureus isolate SA158 expressing TetK gene. In kind it is functional.
The test system of data set [4] is Streptococcus pneumoniae. In words: Antibacterial activity against Streptococcus pneumoniae ATCC 49619 isolate 106. It is filed as functional. The gist of the method: (§2)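 MIC by broth microdilution in liquid medium per CLSI, in cation-adjusted Mueller Hinton broth made fresh and held at 4 °C before testing. Horse blood (defibrinated) added to the medium where appropriate. Runs were accepted only when the comparator antibiotics and ATCC QC strains fell within their recommended ranges.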

Data set [5] deals with Streptococcus pneumoniae. Description: Antibacterial activity against tetracycline-resistant Streptococcus pneumoniae isolate 160 expressing tetM gene. It is filed as functional.
Data set [6] has as its system Escherichia coli. In words: Antibacterial activity against Escherichia coli ATCC 25922 isolate 107. It is filed as functional. Summed up: as §2
Data set [7] concerns Escherichia coli. In words: Antibacterial activity against Escherichia coli isolate EC155 expressing tetA gene. It is filed as functional. Summed up:
as §2

Data set [8] deals with Klebsiella pneumoniae. Description: Antibacterial activity against Klebsiella pneumoniae ATCC 13883. It is filed as functional. Summed up: as §2
Data set [9] has as its system Staphylococcus aureus. Description: Antibacterial activity against Staphylococcus aureus ATCC 13709 infected in CD-1 mouse assessed as increase in survival at 3 mg/kg, iv administered as single dose 1 hr post infection measured after 48 hrs post infection. In kind it is functional. Summed up:
(§3)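 Mouse septicemia screen: S. aureus grown to log phase, diluted in 5% mucin to give 90% mortality within 48 h, inoculum 1.98 × 10⁶ CFU/mouse, 0.5 mL intraperitoneal into female CD-1 mice (18−20 g). Six mice per group. Single 30 mg/kg oral gavage or 3 mg/kg IV dose 1 h post infection. Infection controls received sterile water vehicle. Survival recorded at 48 h.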

Data set [10] concerns Staphylococcus aureus. In words: Antibacterial activity against Staphylococcus aureus ATCC 13709 infected in CD-1 mouse assessed as increase in survival at 30 mg/kg, po administered as single dose 1 hr post infection measured after 48 hrs post infection. In kind it is functional. The gist of the method: as §3
The test system of data set [11] is Staphylococcus aureus. Description: Antibacterial activity against Staphylococcus aureus ATCC 13709 infected in po dosed CD-1 mouse assessed as increase in survival administered as single dose 1 hr post infection measured after 48 hrs post infection. In kind it is functional. The settings on record: ATCC 13709, po, read-out: PD50.
A short description of data set [12]: Oral bioavailability in rat. The settings on record: in vivo. In kind it is ADME, organism-based.
The test system of data set [13] is Staphylococcus aureus. Description: Antibacterial activity against methicillin-resistant Staphylococcus aureus VL-137. It is filed as functional. Summed up: as §1
Data set [14] deals with Streptococcus pneumoniae. Description: Antibacterial activity against Streptococcus pneumoniae SPN160. It is filed as functional. The gist of the method: as §1
For data set [15], the system named is Haemophilus influenzae. In words: Antibacterial activity against Haemophilus influenzae 551. It is filed as functional. The gist of the method: as §2
In data set [16] the test system is Streptococcus pyogenes. In words: Antibacterial activity against Streptococcus pyogenes. It is filed as functional. Summed up: as §2
The test system of data set [17] is Moraxella catarrhalis. Description: Antibacterial activity against Moraxella catarrhalis. It is filed as functional. The gist of the method: as §2
Data set [18] concerns Acinetobacter baumannii. Description: Antibacterial activity against Acinetobacter baumannii. In kind it is functional. The gist of the method: as §2
Data set [19] deals with Haemophilus influenzae. In words: Antibacterial activity against Haemophilus influenzae 551 infected in immunocompetent Sprague-Dawley rat assessed as reduction in lung CFU per gram of tissue at 50 mg/kg, po administered 5, 24 and 48 hrs post infection measured after 72 hrs. It is filed as functional. Summed up:
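Male Sprague-Dawley rats (175–200 g), immunocompetent, infected intratracheally with H. influenzae 551 (0.05 mL) under light anesthesia. Dosing at 5, 24 and 48 h post infection: test agent 100 mg/kg/dose orally or 25 mg/kg/dose IV; azithromycin 50 mg/kg/dose orally. Six rats per dose. Lungs removed 72 h after treatment began, homogenized, serially diluted, plated on TSA-II, incubated overnight at 37 °C in 5% CO2; CFU/g lung calculated.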

Converted amounts (≈) assume the structure as drawn. A value given as a limit tells only on which side of the number the result lay.

Consider `CN(C)[C@@H]1C(O)=C(C(N)=O)C(=O)[C@@]2(O)C(O)=C3C(=O)c4c(O)c(NC(=O)[C@@H]5CCN5C)cc(F)c4C[C@H]3C[C@@H]12`, for which the MIC in [1], in data set [2], in data set [3], in data set [4], in [5] and in [6] was 0.016 µg/mL (≈ 0.0294 µM) each time. The MIC in data set [7] came to 1 µg/mL (≈ 1.84 µM); in data set [8], 0.063 µg/mL (≈ 0.116 µM); in data set [14] it was 0.016 µg/mL (≈ 0.0294 µM); in [16], 0.016 µg/mL (≈ 0.0294 µM); in data set [17], 0.016 µg/mL (≈ 0.0294 µM). For the same compound, in [9], the survival at 3 mg/kg amounted to 100%. Moreover, in data set [10], the survival at 30 mg/kg was found to be 83%. Further, the ED50 in data set [11] turned out to be 14.3 mg/kg. The bioavailability in data set [12] is 4.6%. Further, the MIC50 in data set [13] turned out to be 0.031 µg/mL (≈ 0.0569 µM); in data set [14], 0.016 µg/mL (≈ 0.0294 µM); in [15] it was 0.063 µg/mL (≈ 0.116 µM); in [16] it was 0.016 µg/mL (≈ 0.0294 µM); in [17], 0.016 µg/mL (≈ 0.0294 µM); in [18], 0.13 µg/mL (≈ 0.239 µM). For the same compound, the MIC90 in data set [13] turned out to be 1 µg/mL (≈ 1.84 µM); in data set [14] it was 0.016 µg/mL (≈ 0.0294 µM); in data set [15] it was 0.25 µg/mL (≈ 0.459 µM); in data set [16], 0.016 µg/mL (≈ 0.0294 µM); in [17] it was 0.016 µg/mL (≈ 0.0294 µM); in [18], 1 µg/mL (≈ 1.84 µM).
On to `CNC(=O)Nc1cc(F)c2c(c1O)C(=O)C1=C(O)[C@]3(O)C(=O)C(C(N)=O)=C(O)[C@@H](N(C)C)[C@@H]3C[C@@H]1C2`, for which the MIC in data set [1] was found to be 0.25 µg/mL (≈ 0.496 µM); in data set [2], 2 µg/mL (≈ 3.96 µM); in data set [3] it was 16 µg/mL (≈ 31.7 µM); in data set [4], 0.031 µg/mL (≈ 0.0615 µM); in [5], 0.5 µg/mL (≈ 0.991 µM); in data set [6], 1 µg/mL (≈ 1.98 µM). The MIC in data set [7] is greater than 32 µg/mL; in data set [8] it was 4 µg/mL (≈ 7.93 µM). In data set [9], the survival at 3 mg/kg worked out at 83%. Besides, in [10], the survival at 30 mg/kg was 33%. In addition, the ED50 in [11] is greater than 30 mg/kg.
As to `CC(C)CCNc1cc(F)c2c(c1O)C(=O)C1=C(O)[C@]3(O)C(=O)C(C(N)=O)=C(O)[C@@H](N(C)C)[C@@H]3C[C@@H]1C2`, the MIC in data set [1] was 0.25 µg/mL (≈ 0.483 µM); in data set [2], 0.5 µg/mL (≈ 0.966 µM); in data set [3] it was 0.13 µg/mL (≈ 0.251 µM); in [4], 2 µg/mL (≈ 3.86 µM); in data set [5] it was 4 µg/mL (≈ 7.73 µM); in [6] it was greater than 32 µg/mL. Moreover, the MIC in data set [7] and in data set [8] was greater than 32 µg/mL each time. Moreover, the survival at 3 mg/kg in data set [9] stood at 17%. In data set [10], the survival at 30 mg/kg stood at 33%. In addition, the ED50 in data set [11] is greater than 60 mg/kg.
For `CC[C@H]1OC(=O)[C@H](C)[C@@H](O[C@H]2C[C@@](C)(OC)[C@@H](O)[C@H](C)O2)[C@H](C)[C@@H](O[C@@H]2O[C@H](C)C[C@H](N(C)C)[C@H]2O)[C@](C)(O)C[C@@H](C)CN(C)[C@H](C)[C@@H](O)[C@]1(C)O` [AZITHROMYCIN], the log10CFU/g result in data set [19] is reported as “>=6”.

Usually MIC stands for the smallest concentration in the dilution series that meets the test's criterion for growth inhibition. Read a low MIC as inhibition by little substance. The bioavailability is dose-corrected exposure relative to a reference, in per cent.
